High-throughput results as filed in PubChem BioAssay.
PGC1a acetyl up – raises PGC1a acetylation signal in U2OS cells; U2OS PGC1a acetylation AlphaScreen, overnight; activation, % at 15.6 µM; 0.21% of 350,000 active; AID 651723;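 active = every replicate reaching activation of at least 50%, whatever the mean replicate activation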;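 note: hits raise the AlphaScreen acetylation signal above neutral controls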
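detection = AlphaScreen lysate read | assay system = U2OS cells expressing flag-PGC1a plus GCN5 | input = 7000 cells/well | dosing = one concentration | times = compound overnight at 37 °C, each detection step 1 h RT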
Starred values were filed as active, the others as inactive. A selection follows.

SMILES	PGC1a acetyl up
C[C@H](CO)N1C[C@H](C)[C@H](CN(C)S(=O)(=O)c2ccc(F)cc2)Oc2ncc(-c3cccc(C(=O)N(C)C)c3)cc2C1=O	-48.3
O=C(COC(=O)c1ccc([N+](=O)[O-])s1)Nc1ccc(F)cc1	106.3*
Cc1cc(=O)oc2cc(OCC(=O)OCC(=O)Nc3ccccc3F)ccc12	-44.8
CN(C)c1ccnc2sc(C(N)=O)c(N)c12	-47.8
Cc1ccc2nc(SCC(=O)Nc3ccc(F)cc3)nc(=O)n2c1	-76.3
COc1ccc(-c2cn[nH]c2-c2ccc(O)cc2O)cc1	-42.1
COc1ccc(C#Cc2cnc3c(c2)C(=O)N([C@H](C)CO)C[C@H](C)[C@H](CN(C)S(=O)(=O)c2cccc(F)c2)O3)cc1OC	123.0*
O=C1C=CCCN1C(=O)/C=C/c1cccc(Br)c1	-46.4
C[C@H]1CN([C@@H](C)CO)C(=O)c2cc(C#CC(C)(C)O)cnc2O[C@@H]1CN(C)C(=O)C1CCC1	-100.7
COc1ccc(-c2noc(CCC(=O)N3CCN(c4cccc(C)c4C)CC3)n2)cc1	-43.5
O=C(OCc1nnc(-c2ccccc2)o1)C1=COCCO1	-60.9
CN(C)S(=O)(=O)c1ccc(N2CCCC2)c(C(=O)NCc2cccc(C(F)(F)F)c2)c1	92.5*
O=C(Nc1ccc(-c2cn3c(n2)SCC3)cc1)c1ccc2ccccc2n1	-40.1
Cc1cc(=O)[nH]c(NN=Cc2cc(Br)ccc2O)n1	-49.7
Cc1ccc(NC(=O)c2ccc([N+](=O)[O-])o2)cc1C	90.2*
N#CCSc1nnc(COc2ccc3ccccc3c2)o1	51.8*
CN(C)Cc1c(O)ccc2c1O/C(=C\C=C\c1ccccc1)C2=O	78.7*
CCN(CC)C(=O)CSc1nnc(-c2cccnc2)n1Cc1ccccc1	-45.3
Nc1c(C(=O)c2ccccc2)sc2nsc(SCCN3CCCC3)c12	126.2*
CCCCN=C1NC(=O)C(CC(=O)Nc2ccc(Cl)cc2)S1 (stereo not drawn)	171.3*
CC(=O)N1N=C(c2ccco2)CC1c1ccco1 (stereo not drawn)	-48.7
CCOc1ccc2nc(NCCCNC(=O)c3cc(OC)c(OC)c(OC)c3)c(C#N)cc2c1	-41.8
CO[C@H]1CN(C)C(=O)c2cc(NC(=O)c3ccccc3F)ccc2OC[C@@H](C)N(C(C)=O)C[C@@H]1C	-130.3
CN1C(=O)c2ccccc2C(C(=O)O)C1c1cccc([N+](=O)[O-])c1 (stereo not drawn)	-43.6
CC(C)Cc1nnc(NC(=O)c2cc3c(s2)CCC3)s1	-43.2
SMILES	PGC1a acetyl up
Clc1ccc(CSc2nnc(-c3cccnc3)n2Cc2ccco2)c(Cl)c1	73.7*
C[C@@H]1CN([C@@H](C)CO)S(=O)(=O)c2ccc(-c3ccc(F)cc3)cc2O[C@H]1CN(C)C(=O)C1CCCCC1	-64.1
O=C(O)c1cccc(N2C(=O)CSC2c2c(F)cccc2Cl)c1 (stereo not drawn)	56.3*
COc1ccc(NC(=O)CN(C)C(=O)c2cnc(Cl)c(Cl)c2)cc1	-43.7
N#CC(C#N)=c1ccc2c(c1)NC1(CCCCC1)N=2	162.3*
Cc1cccc(-n2c(=O)cc(N3CCN(c4ccc(F)cc4)CC3)[nH]c2=O)c1	-54.9
C[C@H](NS(=O)(=O)c1ccc2c(c1)OCCCO2)C(=O)N1CCN(Cc2ccccc2)CC1	-47.3
COc1ccc(CC2=CC(=O)c3ccccc3C2=O)cc1	128.3*
O=S(=O)(Nc1cccc(CCc2ccccn2)c1)c1ccc2ccccc2c1	-44.3
CCS(=O)(=O)c1ccc2oc(Nc3ccccc3Br)nc2c1	-51.8
CCC1NC(=S)N(C2CCCCC2)C1=O (stereo not drawn)	-55.4
Cc1cc2oc(=O)cc(CN3CCC(C)CC3)c2cc1C	-41.9
CN(C)c1ncnc2c1ncn2C1OC(CO)C(O)C1O (stereo not drawn)	-49.5
CCOc1ccc2nc(NCCNC(=O)Nc3ccccc3)c(C#N)cc2c1	-64.2
COc1cccc(-c2ccc(C3[C@@H]4CN(Cc5ccccn5)C[C@H]3N4)cc2)c1 (stereo partly drawn)	55.5*
CC1OC2CC(=O)OC2C2=C1C(=O)c1c(O)cccc1C2=O (stereo not drawn)	-78.4
O=C(CCN1CCc2ccccc2C(c2ccccc2)C1)c1ccc2c(c1)OCCO2 (stereo not drawn)	68.8*
C=CCC1NS(=O)(=O)OC(CCc2ccccc2)C1O (stereo not drawn)	103.8*
Cc1nnc2sc(-c3ccc(NC(=O)c4ccc(-c5ccc(Cl)cc5Cl)o4)cc3)nn12	98.2*
CNC[C@H]1OCCCC[C@@H](C)Oc2ccc(NS(=O)(=O)c3ccccc3)cc2C(=O)N([C@H](C)CO)C[C@@H]1C	-48.7
CC(C)c1nnc(NC(=O)CCS(=O)(=O)c2nc(-c3cccs3)cc(C(F)(F)F)n2)s1	102.8*
CC(C)CC#Cc1ccc([C@H]2[C@H](CO)N3C(=O)CN(C(=O)Nc4cc(F)ccc4F)C[C@@H]23)cc1	-57.1
CC(C)NC(=O)Nc1ccc2c(c1)C(=O)N([C@@H](C)CO)C[C@@H](C)[C@H](CN(C)Cc1ccc(C(=O)O)cc1)OCCCC[C@H](C)O2	-76.7
CN1CCN2c3ncccc3Cc3ccccc3[C@@H]2C1	-46.0
CC1C(=O)NN=C1C(=O)N/N=C\C(Br)=C\c1ccccc1 (stereo not drawn)	404.2*
SMILES	PGC1a acetyl up
CCCCSCCCNC(=O)c1cn(C)c2ccc(S(=O)(=O)N3CCCC3)cc2c1=O	-9.6
CCNC(=O)NC(=O)COc1ccccc1C#N	-45.4
O=C(CCC1CCN(Cc2ccccc2Cl)CC1)NC1CC1	-94.6
c1csc(CNc2ncnc3ccc(-c4ccoc4)cc23)c1	-50.4
CCNc1nc(Oc2ccc(C#N)cc2)cc(C(F)(F)F)n1	-41.5
COc1ccc2nc(C)cc(N/N=C/c3ccc(F)cc3)c2c1	-93.7
CCN(CC)S(=O)(=O)c1cccc(-c2nnc(SCc3ncc(-c4ccccc4)o3)n2C)c1	-43.2
CC(C)(C)c1ccc(CCC2OCC(C[N+]3(C)CCOCC3)O2)cc1 (stereo not drawn)	-73.3
C[C@@H]1CN([C@H](C)CO)C(=O)CCCn2nncc2CO[C@H]1CN(C)C(=O)C1CC1	-50.9
Cc1cccc(S(=O)(=O)N(C)C[C@@H]2OCc3cn(nn3)CCCC(=O)N([C@@H](C)CO)C[C@H]2C)c1	-59.3
CC(C)NC(=O)c1c(O)c2ccccc2[nH]c1=O	96.9*
CC(C)NC(=O)NCC[C@H]1CC[C@H](NC(=O)c2ccc(F)cc2)[C@H](CO)O1	-54.5
COc1cccc(CN2C[C@@H]3N[C@H](C2)C3c2ccc(-c3cccc(C#N)c3)cc2)c1 (stereo partly drawn)	79.3*
N#C[C@H]1[C@H](c2ccc(C#CC3CCCC3)cc2)[C@H](CO)N1C(=O)Cc1ccccn1	-58.9
O=C(/C=C/c1cccs1)c1ccc(NC(=O)c2cccc(Br)c2)cc1	-47.6
CCCN(CC)c1ncnc2[nH]ncc12	-44.2
C[C@@]12C(=O)OC(=O)[C@]1(C)C1CCC2O1	-47.0
CC1(C)CC(=O)C2=C(C1)Nc1ccccc1N1C(=O)c3ccccc3C21 (stereo not drawn)	57.9*
CC1CCCCC1NC(=O)C1CCN(S(=O)(=O)N2CCOCC2)CC1 (stereo not drawn)	-42.9
Cc1ccc(Nc2nc(-c3c(C)nc4ncccn34)cs2)cc1	79.6*
CN(C)c1ccc(C=C2SC(=S)NC2=O)cc1	-51.2
